# From ChEMBL document CHEMBL1781911, “Verrucamides A-D, antibacterial cyclopeptides from Myrothecium verrucaria” (J Nat Prod, 2011)
# Square brackets hold non-standard residues; d marks the D form. Peptide text beside a SMILES is read from it. NMeT = CN[C@H](C(=O)O)[C@@H](C)O; aIle = CC[C@@H](C)[C@H](N)C(=O)O; dNMeF = CN[C@H](Cc1ccccc1)C(=O)O; NMeV = CN[C@H](C(=O)O)C(C)C; NMeS = CN[C@@H](CO)C(=O)O; dNMeA = CN[C@H](C)C(=O)O
# Test system: Staphylococcus aureus
# Assay: Antibacterial activity against Staphylococcus aureus Col CGMCC 1.2465 after 24 hrs by NCCLS […] method
# Format: functional, organism-based
# Conditions: COL CGMCC 1.2465, 24 h
# How it was run: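 Broth microdilution in triplicate per NCCLS guidance; strain grown in Mueller-Hinton broth, 3-4 colonies cultured at 37 °C for 24 h, final inoculum 10^6 cells/mL in MHB. Samples from 10 mg/mL DMSO stocks, serially diluted; ampicillin positive control. Incubated 37 °C for 24 h, growth read as absorbance at 595 nm.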
IC50,MIC,Compound
0.09 µg/mL,0.625 µg/mL,CC1(C)S[C@@H]2[C@H](NC(=O)[C@H](N)c3ccccc3)C(=O)N2[C@H]1C(=O)O [AMPICILLIN]
3.59 µg/mL,10 µg/mL,CC[C@@H](C)[C@@H]1NC(=O)CNC(=O)[C@@H](C)N(C)C(=O)[C@H](C(C)C)NC(=O)[C@H]([C@@H](C)O)N(C)C(=O)[C@H](C(C)C)NC(=O)[C@H]([C@@H](C)O)N(C)C(=O)[C@H](C(C)C)NC(=O)CNC(=O)[C@@H](Cc2ccccc2)N(C)C(=O)[C@H](C(C)C)NC(=O)[C@H](CO)NC(=O)[C@H]([C@H](C)CC)N(C)C(=O)[C@H](CO)N(C)C1=O [VERRUCAMIDE A]
5.31 µg/mL,20 µg/mL,CC[C@@H](C)[C@@H]1NC(=O)CNC(=O)[C@@H](C)N(C)C(=O)[C@H](C(C)C)NC(=O)[C@H]([C@@H](C)O)N(C)C(=O)[C@H](C(C)C)NC(=O)[C@H]([C@@H](C)O)N(C)C(=O)[C@H](C(C)C)NC(=O)CNC(=O)[C@@H](Cc2ccccc2)N(C)C(=O)[C@H](C(C)C)NC(=O)[C@H](CO)NC(=O)[C@H](C(C)C)N(C)C(=O)[C@H](CO)N(C)C1=O [VERRUCAMIDE B] (cyclo(GV[NMeT]V[NMeT]V[dNMeA]G[aIle][NMeS][NMeV]SV[dNMeF]))
4.45 µg/mL,10 µg/mL,CC[C@@H](C)[C@H]1C(=O)N[C@@H](CO)C(=O)N[C@@H](C(C)C)C(=O)N(C)[C@H](Cc2ccccc2)C(=O)NCC(=O)N[C@@H](C(C)C)C(=O)N(C)[C@@H]([C@@H](C)O)C(=O)N[C@@H](C(C)C)C(=O)N(C)[C@@H]([C@@H](C)O)C(=O)N[C@@H](C(C)C)C(=O)N(C)[C@H](C)C(=O)NCC(=O)N[C@@H](C(C)C)C(=O)N(C)[C@@H](CO)C(=O)N1C [VERRUCAMIDE C]
9.09 µg/mL,40 µg/mL,CC(C)[C@@H]1NC(=O)[C@H]([C@@H](C)O)N(C)C(=O)[C@H](C(C)C)NC(=O)[C@H]([C@@H](C)O)N(C)C(=O)[C@H](C(C)C)NC(=O)CNC(=O)[C@@H](Cc2ccccc2)N(C)C(=O)[C@H](C(C)C)NC(=O)[C@H](CO)NC(=O)[C@H](C(C)C)N(C)C(=O)[C@H](CO)N(C)C(=O)[C@H](C(C)C)NC(=O)CNC(=O)[C@@H](C)N(C)C1=O [VERRUCAMIDE D]
